# Experimental data pooled from the literature.
# Compare with care: the assays were run in different laboratories.
# Target: Serine/threonine-protein kinase MARK2 (MARK2, Homo sapiens, UniProt Q7KZI7)
SMILES,observed,action,method,concentration,measurement,result
FC(F)c1nc2ccccc2n1-c1nc(N2CCOCC2)nc(N2CCOCC2)n1,enzyme activity,inhibitor,,10 µM,remaining activity,87%
CC(=O)Nc1c(C(C)=O)c(=O)n(C)c2nc(-c3ccc(Cl)cc3Cl)c(-c3ccc(Cl)cc3)cc12,cell-free assay,,competition with immobilised ligand,1 µM,remaining binding,100%
Cc1ccc(Nc2nccc(N(C)c3ccc4c(C)n(C)nc4c3)n2)cc1S(N)(=O)=O,enzyme activity,inhibitor,,10 µM,inhibition,16%
O=C(NCCCNc1nc(Nc2cccc(NC(=O)N3CCCC3)c2)ncc1I)c1cccs1,enzyme activity,inhibitor,radiometric,1 µM,remaining activity,3%
CN(C)C1CCN(CC#Cc2nn(C3CCCC3)c3nc(NCc4ccccc4)ncc23)C1 (stereo not drawn),enzyme activity,inhibitor,FRET,10 µM,inhibition,16%
COc1cc(/C=C/C(=O)CC(=O)/C=C/c2ccc(O)c(OC)c2)ccc1O,enzyme activity,inhibitor,,1 µM,activity vs control,78%
NS(=O)(=O)c1ccc(CNc2ccnc(Nc3cccc(CN4CCOCC4)c3)n2)cc1,enzyme activity,inhibitor,radiometric,1 µM,remaining activity,102%
COc1ccc2c(c1)O[C@@H](c1ccc(OC)c(OC)c1)C[C@H]2NC(=O)C1(c2ccc3c(c2)OC(F)(F)O3)CC1,cell-free assay,,competition with immobilised ligand,1 µM,remaining binding,92%
CCCCNc1ncc2c(-c3ccc(F)cc3)nn(C[C@H]3CC[C@H](N)CC3)c2n1,target engagement in cells,inhibitor,chemoproteomics,20 mM,inhibition,18%
Cc1c(NC(=O)c2cc(C(N)=O)nc3cc(F)ccc23)c(C(F)(F)F)nn1Cc1ccc(C#N)cc1,cell-free assay,,competition with immobilised ligand,1 µM,remaining binding,97%
O=C(NCCCNc1ccnc(Nc2cccc(NC(=O)N3CCCC3)c2)n1)C1CCC1,enzyme activity,inhibitor,radiometric,1 µM,remaining activity,82%
O=C1Nc2ccc(Cl)cc2C1=Cc1cc(Cl)c(O)c(Cl)c1,cell-free assay,,,0.5 µM,remaining signal,79.7%
CCCCN(CCCC)C(=O)CN1C[C@@H](c2cc(OC)c3c(c2)OCO3)[C@H](C(=O)O)[C@H]1CC(C)(C)CCC,cell-free assay,,competition with immobilised ligand,1 µM,remaining binding,100%
Cc1nn(CC(F)(F)F)cc1Nc1nccc(NCCc2cnc[nH]2)n1,enzyme activity,inhibitor,radiometric,1 µM,remaining activity,104%
CN(C)C(=O)Cn1cc(-c2nc(C3(c4ccc(-c5cnc(N)nc5)cc4)CC3)no2)cn1,cell-free assay,,competition with immobilised ligand,1 µM,remaining binding,92%
COc1cc2ncnc(Nc3ccc(Oc4ccccc4)c(C)c3C)c2cc1OC,enzyme activity,inhibitor,,1 µM,inhibition,6%
NS(=O)(=O)c1ccc(CNc2ccnc(Nc3cccc(NC(=O)N4CCCC4)c3)n2)cc1,enzyme activity,inhibitor,radiometric,1 µM,remaining activity,115%
CS(=O)(=O)N1CCCC(NC(=O)[C@H](CCC2CCCCC2)NC(=O)c2ccc(CNC(=O)c3cnc4ccccn34)cc2)C1 (stereo partly drawn),cell-free assay,,competition with immobilised ligand,0.1 µM,remaining binding,100%
